Screens: PubChem, several laboratories
Only a selection was taken, and hits are over-represented in it overall.
Dynein cargo inh = blocks dynein driven cargo transport along microtubules. z-score, hits read low. actives 0.47% (n = 220,000). 3617.4 mouse cells, GR-EGFP nuclear translocation imaging; test concentration mostly 20 µM; stimulated with dexamethasone, 1 µM; stronger effect = lower value;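 active = plate z-score of nuclear minus cytoplasmic receptor signal below a set negative limit, without overly bright fluorescence or cell loss, cut at about -3.5 in these data, passing the limit was not always enough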;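 also: z-score of nuclear minus cytoplasmic ring GR-EGFP intensity difference per well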
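Also added: dexamethasone, 1.0 µM final. Medium: tet-free, stripped-serum medium. Detection: fixed, Hoechst-stained cells imaged at 10x for EGFP. Read-out: nuclear-to-cytoplasmic GR-EGFP distribution per well. Times: induction 48 h, compound 1 h, agonist 30 min.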
CHOP inhibitor = blocks CHOP induction under ER stress; CHO-K1 CHOP-promoter luciferase, tunicamycin-induced, 15-18 h; inhibition, % at 10 µM; actives 3.8% (n = 220,000);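 active = compounds that reduced the stress-induced luciferase reporter signal by more than about 70% of percent inhibition, limit read from the data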
UPR CHOP act = apoptotic UPR (CHOP) activation; CHO-CHOP luciferase reporter, luminescence; percent of tunicamycin response over DMSO baseline; activation, % at 10 µM; actives 0.34% (n = 330,000);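 active = at 10 µM dose, activation of 40% or more, normalized to positive control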
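Assay system: CHO cells with stable CHOP pathway luciferase reporter; Buffer or medium: F12 plus 10% serum; Times: 16-18 h cell attachment, then 6 h compound exposure, 37 °C; Signal: luciferase luminescence; Read-out basis: percent activation relative to tunicamycin control; Control set: tunicamycin high control, DMSO low control.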
L major viab = reduces viability of Leishmania major promastigotes. actives 9% (n = 200,000). inhibition, % at 10 µM. resazurin fluorescence viability. AID 1063; in the data active = inhibition above about 50%;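 also: promastigotes grown with compound for 44 hours at 28 °C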
T cruzi inh = blocks replication of Trypanosoma cruzi; AID 1885; inhibition, % (test concentration not listed); actives 1.4% (n = 300,000); T. cruzi beta-gal in NIH3T3, luminescence, 90 h;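 active = mean inhibition across valid replicates above about 55%, limit read from the data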;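 also: signal also drops with host cell toxicity which is not excluded here; higher percent means less beta-gal luminescence so fewer parasites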
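System: Mouse NIH/3T3 fibroblasts infected with β-gal-expressing T. cruzi Tulahuen C4 | Quantity: NIH/3T3 cells, 5,000 per well | Reagent: 5000 reporter trypomastigotes per well | Dosing: Compound pinned at 50 nL/well, DMSO | Schedule: 3 h host attachment, then at least 90 h co-culture | Detection: GalScreen luminescence, 60 min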
XBP1 UPR activ = adaptive UPR (XBP1) activation; CHO-XBP1 luciferase reporter, IRE1-XBP1 UPR activation, luminescence; percent of tunicamycin response, DMSO as zero; actives 0.33% (n = 330,000); AID 463104; activation, % at 20 µM;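 active = versus positive control, 20 µM dose yields 30% or more activation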
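assay system = CHO-XBP1 luciferase reporter cells | amount = 1000 cells/well | buffer or medium = F12 plus 10% FBS | compound dosing = single point, 20 µM final compound, 1% DMSO | incubation = 16-18 h cell attachment at 37 °C, then 6 h compound exposure | detection = Steady-Glo luminescence read | controls = tunicamycin 10 µg/mL and vehicle-only wells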
A number is an active result; 0 = inactive; - = not tested or not shown.

SMILES	Dynein cargo inh	CHOP inhibitor	UPR CHOP act	L major viab	T cruzi inh	XBP1 UPR activ
Cc1nc(N)nc2c1CCCC2	0	0	0	0	0	0
COc1ccc(N=Nc2nc3cc(Br)c(Br)cc3n2C)c(OC)c1	0	0	-	0	-	-
CC(=O)C1=C(c2ccccc2)NC(=O)NC1c1cccs1 (configuration not stated)	-	-	0	-	0	0
Fc1ccc(N2CCN(Cc3cnc(N4CCOCC4)s3)CC2)cc1	0	0	0	63.6	0	0
CCc1c(C)c(C#N)c2nc3ccccc3n2c1N1CCN(c2cc(C)ccn2)CC1	0	0	0	0	0	0
CC(=O)c1cc2c(C)c(C(=O)c3ccccc3)oc2cc1O	0	83.4	0	0	0	0
COc1ccc(OC)c(NC(=O)CCC(=O)Nc2nnc(C(C)C)s2)c1	-	-	0	-	0	0
CCCN(C(=O)COC(=O)CNC(=O)c1ccc2ccccc2c1)c1c(N)n(Cc2ccccc2)c(=O)[nH]c1=O	-	-	0	-	0	0
CN(Cc1ccccc1)CC(O)COc1ccc(CNCCc2cccnc2)cc1 (configuration not stated)	0	0	0	82.8	0	0
OCCC1CN(Cc2cccc(-c3ccco3)c2)CCN1Cc1ccsc1 (configuration not stated)	0	0	0	85	0	0
CC(=O)c1ccc(-c2ccc(-c3cc(=O)oc4c(C(C)C)ccc(C)c34)cc2)cc1	-	-	0	-	-	0
CN(C)S(=O)(=O)c1cccc(COc2ccccc2C(=O)Nc2ccccc2)c1	-	-	0	-	0	0
CC(Oc1ccc(-c2ccccc2)cc1)C(=O)N/N=C/c1cccnc1 (configuration not stated)	-	-	0	-	0	0
Cc1ccccc1-n1c(C)nnc1SCC(=O)N1CCc2ccccc2C1	0	0	0	50	0	0
O=c1[nH]c(/C=C/c2ccccn2)nc2ccccc12	-	-	0	-	0	0
COc1cccc(NC(=S)N(CCCN2CCCC2)Cc2cccn2Cc2ccc(Cl)cc2)c1	0	0	0	91	0	0
O=C(NC(=S)NCc1cccnc1)c1cc(Br)ccc1Cl	-	-	0	-	0	0
Cc1nn2c(N)c(-c3ccccc3)cnc2c1-c1ccccc1	-	-	0	-	0	0
Clc1ccc(CCNc2ncnc3c2nnn3Cc2ccccc2)cc1	-	-	0	-	0	0
CC(C)(C)OC(=O)C[C@H]1C/C=C\C[C@@H](CC(=O)NCCO)C(=O)N[C@H](C(C)(C)C)COC1=O	-	-	0	-	-	0
CC(C)(C)c1ccc(-c2nnc(SCCC#N)n2C2CCCC2)cc1	0	71.5	0	0	0	0
O=C(CN(C(=O)c1cccc([N+](=O)[O-])c1)C1CCCCC1)Nc1ccc(Cl)c([N+](=O)[O-])c1	0	0	0	70.2	0	0
Cc1cc(F)ccc1N1CCC(N2CCN(C(C)C)C(CCO)C2)CC1 (configuration not stated)	0	0	0	98.2	0	0
N=c1n(Cc2ccc(Cl)cc2)c2ccccc2n1CC(O)COc1ccccc1 (configuration not stated)	0	83	0	100	0	0
O=C(CSc1ccc(-c2ccccn2)nn1)Nc1ccc(F)c(F)c1	-	-	0	-	0	0
SMILES	Dynein cargo inh	CHOP inhibitor	UPR CHOP act	L major viab	T cruzi inh	XBP1 UPR activ
CCOC(=O)c1c(NC(=O)COc2cccc3c2CCN(C)C3=O)sc2c1CCC2	0	82.4	0	79.8	0	0
CCOCCCNC(=S)N(CCO)Cc1cc2cc3c(cc2[nH]c1=O)OCCO3	-	-	0	-	0	0
COC(=O)c1cc(NC2c3ncccc3C(=O)N2Cc2ccccc2)cc(C(=O)OC)c1 (configuration not stated)	0	0	0	52.9	0	0
Cc1c(Cl)cccc1NC(=O)Nc1ccccc1C(N)=O	0	0	0	0	0	0
CC(=O)Nc1ccc(S(=O)(=O)Oc2ccc(C=O)cc2)cc1	0	0	0	78.3	0	0
COc1cccc2c1OCC([C@@H]1C[C@H]3CN(Cc4cccc(Cl)c4)C(=O)[C@]34CCCN14)=C2	0	0	0	59	0	0
CCOC(=O)C1=C(N)Oc2cc(C)[nH]c(=O)c2C1c1ccncc1 (configuration not stated)	0	0	0	0	0	0
Clc1ccc(SCCN2CCNCC2)cc1	0	0	0	100.1	62.7	0
COc1ccc(OC)c(S(=O)(=O)N2CCN(C(=O)CCc3ccccc3)CC2)c1	-	-	0	-	0	0
CN(C)S(=O)(=O)c1ccc(C(=O)NCC(C)(C)CN=C2NS(=O)(=O)c3ccccc32)cc1	-	-	0	-	0	0
CC1CCc2nc(NC(=O)Cc3cccs3)sc2C1 (configuration not stated)	0	0	0	0	0	0
NNC(=O)c1sccc1OCc1ccc(F)cc1	0	0	0	0	0	0
Fc1ccc(Cn2nnc(-c3ccc(CN4CCOCC4)cc3)n2)cc1	0	0	0	95	0	0
CC(=O)c1ccc(OCC(O)CN2CCN(Cc3ccc4c(c3)OCO4)CC2)cc1 (configuration not stated)	0	0	0	93	0	0
CCN(CC)c1ccc(/C=N/NC(=O)c2c(Cl)cnn2C)c(O)c1	0	0	0	98.7	0	0
CSc1nc2cc3c(cc2n1C(=O)c1ccc(C)cc1)OCCO3	0	90	0	0	0	0
COc1cc(CNCc2ccccn2)ccc1OCc1c(Cl)cccc1Cl	0	0	0	100.2	0	0
O=C(CSc1nnc(-c2ccncc2)n1Cc1ccco1)Nc1ccccc1Cl	0	0	0	0	0	0
COc1ccc(C2CC(c3cccs3)=Nc3ccccc3S2)cc1 (configuration not stated)	0	0	0	64.3	0	0
CCc1cc(C(=O)N(CCCOC)c2c(N)n(Cc3ccccc3)c(=O)[nH]c2=O)sc1C	-	-	0	-	0	0
O=[N+]([O-])c1cc(-c2n[nH]c(-c3ccccc3)n2)cc([N+](=O)[O-])c1	0	94.0	0	97.8	71.6	0
Cc1ccccc1C1c2[nH]c3ccccc3c2CCN1CCCn1cccn1 (configuration not stated)	0	0	0	0	0	0
CCC(C)(C)n1nnnc1C(c1ccc(C)cc1)N1CCCC1 (configuration not stated)	0	0	0	65	0	0
Cc1nn(-c2ccccn2)c2nc(-c3cccs3)cc(C(=O)N3CCOCC3)c12	0	0	0	83.8	0	0
Cc1cnc(NC(=O)c2sc3ccccc3c2Cl)s1	0	0	0	0	0	0
CCc1nn2c(N3CCOCC3)cc(C)nc2c1-c1ccccc1	-	-	0	-	0	0
NC(=S)N/N=C/c1ccc(-c2cc(Cl)cc(Cl)c2)o1	0	0	0	97.4	59.2	0
